Active and inactive are the calls of the source. The calls are words filed in the database; no cut-off is given here.
How the values were obtained:
[1] = biological target: T1, 17-beta-hydroxysteroid dehydrogenase type 1 (Homo sapiens) (UniProt P14061); experiment: Inhibition of human placenta cytosolic 17betaHSD1 using [3H]E1 as substrate at 10 nM after 10 mins by radioflow detection assay
T1 sequence (whole entry): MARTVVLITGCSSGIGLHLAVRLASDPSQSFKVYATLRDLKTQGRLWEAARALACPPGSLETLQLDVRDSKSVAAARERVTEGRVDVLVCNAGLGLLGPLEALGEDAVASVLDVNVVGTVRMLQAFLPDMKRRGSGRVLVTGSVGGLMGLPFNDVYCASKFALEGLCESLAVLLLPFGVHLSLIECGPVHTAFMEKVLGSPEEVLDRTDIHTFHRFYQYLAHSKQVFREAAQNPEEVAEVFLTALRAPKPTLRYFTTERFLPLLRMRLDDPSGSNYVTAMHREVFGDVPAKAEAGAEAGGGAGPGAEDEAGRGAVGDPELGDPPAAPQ

[2] = biological target: T2, 17-beta-hydroxysteroid dehydrogenase type 1 (Homo sapiens, UniProt P14061); experiment: Inhibition of human placenta cytosolic 17betaHSD1 using [3H]E1 as substrate after 10 mins by radioflow detection assay
T2 sequence (P14061 whole entry): T1 sequence (whole entry)
Outline: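 Cytosolic 17β-HSD1 from fresh human placenta, obtained by ammonium sulfate precipitation. Incubated at 37 °C in 50 mM phosphate buffer with 20% glycerol and EDTA, with NADH 500 μM and compound (DMSO 1% final). Started with unlabeled + [3H]-E1 (500 nM final), stopped after 10 min with HgCl2, ether-extracted. E1/E2 quantified by radioflow HPLC as % conversion. At least three independent experiments.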

[3] = biological target: T3, 17-beta-hydroxysteroid dehydrogenase type 2 (Homo sapiens, UniProt P37059); experiment: Inhibition of human placenta microsomal 17betaHSD2 using [3H]E2 as substrate after 20 mins by radioflow detection assay
T3 sequence (P37059 whole entry): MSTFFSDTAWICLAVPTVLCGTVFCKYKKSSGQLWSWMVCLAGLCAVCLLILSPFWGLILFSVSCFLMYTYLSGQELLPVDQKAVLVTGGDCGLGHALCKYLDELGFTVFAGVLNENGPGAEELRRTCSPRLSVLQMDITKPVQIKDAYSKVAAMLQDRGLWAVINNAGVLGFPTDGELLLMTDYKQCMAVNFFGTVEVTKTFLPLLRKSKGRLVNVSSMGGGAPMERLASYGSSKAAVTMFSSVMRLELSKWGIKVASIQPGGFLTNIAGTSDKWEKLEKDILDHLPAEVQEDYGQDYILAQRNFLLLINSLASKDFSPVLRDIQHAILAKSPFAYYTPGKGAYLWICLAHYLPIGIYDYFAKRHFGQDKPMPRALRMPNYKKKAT
Outline: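 Microsomal (pellet) fraction of fresh human placenta incubated with NAD+ 1500 μM, compound, and unlabeled + [3H]-E2 (500 nM final) for 20 min at 37 °C. Stopped with 1 mM HgCl2, ether-extracted. Steroids separated by HPLC with radioflow detection, conversion computed. Mean of three determinations.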

Callithrix jacchus [4] = species: Callithrix jacchus; experiment: Inhibition of mormoset placenta cytosolic 17betaHSD1 using [3H]E1 as substrate at 50 nM after 10 mins by radioflow detection assay
Callithrix jacchus [5] = species: Callithrix jacchus; experiment: Inhibition of mormoset placenta microsomal 17betaHSD2 using [3H]E2 as substrate at 50 nM after 20 mins by radioflow detection assay
[6] = biological target: T4, Estrogen receptor (Homo sapiens) (UniProt P03372); experiment: Relative binding affinity to human recombinant ERalpha receptor using [3H]E2 as substrate after 1 hr by liquid scintillation counting relative to E2
T4 sequence (whole entry): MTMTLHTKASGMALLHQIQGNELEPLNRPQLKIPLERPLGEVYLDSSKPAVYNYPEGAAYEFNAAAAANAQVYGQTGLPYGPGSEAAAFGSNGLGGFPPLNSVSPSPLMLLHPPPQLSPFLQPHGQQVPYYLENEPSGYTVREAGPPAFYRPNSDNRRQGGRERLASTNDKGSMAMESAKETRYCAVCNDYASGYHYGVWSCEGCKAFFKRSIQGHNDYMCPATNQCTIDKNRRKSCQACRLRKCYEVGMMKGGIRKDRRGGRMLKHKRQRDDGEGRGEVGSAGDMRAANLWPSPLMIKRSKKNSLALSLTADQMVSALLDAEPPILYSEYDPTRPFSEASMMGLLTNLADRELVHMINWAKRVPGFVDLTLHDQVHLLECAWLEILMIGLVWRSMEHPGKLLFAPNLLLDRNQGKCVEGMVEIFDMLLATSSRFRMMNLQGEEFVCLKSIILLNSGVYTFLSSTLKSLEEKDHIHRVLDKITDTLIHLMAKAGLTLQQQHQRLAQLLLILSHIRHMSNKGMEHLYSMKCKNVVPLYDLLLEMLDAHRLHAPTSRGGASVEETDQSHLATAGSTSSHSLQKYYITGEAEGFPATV
Outline: (§1)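 Recombinant human ERα or ERβ (0.25 pmol) incubated 1 h at rt with [3H]-E2 (10 nM) and compound in DMSO (5% final). Nonspecific binding defined with diethylstilbestrol 10 μM. Bound complex captured on hydroxyapatite, washed, resuspended in ethanol, counted by liquid scintillation. Concentrations displacing 50% of bound label compared with E2, which is set at 100%.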

[7] = biological target: Estrogen receptor beta (Homo sapiens) (UniProt Q92731); experiment: Relative binding affinity to human recombinant ERbeta receptor using [3H]E2 as substrate after 1 hr by liquid scintillation counting relative to E2; outline: as §1
Chain of Estrogen receptor beta (Homo sapiens) (Q92731 whole entry): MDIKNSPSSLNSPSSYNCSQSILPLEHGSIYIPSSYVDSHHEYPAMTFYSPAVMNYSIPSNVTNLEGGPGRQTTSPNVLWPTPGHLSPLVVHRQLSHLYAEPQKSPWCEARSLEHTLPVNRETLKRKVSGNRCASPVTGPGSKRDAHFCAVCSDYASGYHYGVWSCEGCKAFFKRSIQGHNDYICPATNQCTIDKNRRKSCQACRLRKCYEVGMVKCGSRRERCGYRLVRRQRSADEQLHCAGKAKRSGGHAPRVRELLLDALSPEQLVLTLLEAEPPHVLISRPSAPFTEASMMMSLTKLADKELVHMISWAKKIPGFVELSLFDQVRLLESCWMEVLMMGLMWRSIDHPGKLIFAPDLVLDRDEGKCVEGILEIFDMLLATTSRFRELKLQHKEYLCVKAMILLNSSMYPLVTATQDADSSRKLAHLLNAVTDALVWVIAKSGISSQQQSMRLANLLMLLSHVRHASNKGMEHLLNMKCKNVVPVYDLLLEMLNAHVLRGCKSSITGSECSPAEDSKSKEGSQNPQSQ

[8] = biological target: T5, 17-beta-hydroxysteroid dehydrogenase type 1 (Mus musculus) (UniProt P51656); experiment: Inhibition of mouse liver cytosolic 17betaHSD1 using [3H]E1 as substrate
T5 sequence (whole entry): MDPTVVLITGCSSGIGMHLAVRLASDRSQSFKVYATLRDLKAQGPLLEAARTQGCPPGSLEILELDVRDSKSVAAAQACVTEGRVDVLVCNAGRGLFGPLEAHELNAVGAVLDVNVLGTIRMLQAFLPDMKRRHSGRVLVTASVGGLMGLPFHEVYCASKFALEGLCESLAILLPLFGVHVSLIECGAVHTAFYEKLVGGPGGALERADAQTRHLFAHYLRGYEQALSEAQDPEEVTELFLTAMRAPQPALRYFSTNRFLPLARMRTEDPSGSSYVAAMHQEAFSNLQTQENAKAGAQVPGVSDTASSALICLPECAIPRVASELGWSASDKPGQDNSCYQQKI

[9] = biological target: T2, 17-beta-hydroxysteroid dehydrogenase type 1; experiment: Inhibition of 17betaHSD1 in human T47D cells using [3H]E1 as substrate incubated for 30 mins prior to substrate addition measured after 30 mins by radioflow detection assay; format: cell-based
Outline: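 T47D cells kept in RPMI 1640 with 10% FCS, glutamine, insulin-zinc, pyruvate, antibiotics. Seeded at 5 × 10^5 cells/well in DMEM with FCS, switched to serum-free DMEM after 24 h. Compound added in DMSO (1% final), 30 min preincubation at 37 °C, 5% CO2. Then unlabeled + [3H]-E1 (50 nM final) for 30 min. Steroids extracted into diethylether. Mean of three determinations.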

[10] = biological target: T6, Estradiol 17-beta-dehydrogenase 2 (Mus musculus) (UniProt P51658); experiment: Inhibition of mouse liver microsomal 17betaHSD2 using [3H]E2 as substrate
T6 sequence (whole entry): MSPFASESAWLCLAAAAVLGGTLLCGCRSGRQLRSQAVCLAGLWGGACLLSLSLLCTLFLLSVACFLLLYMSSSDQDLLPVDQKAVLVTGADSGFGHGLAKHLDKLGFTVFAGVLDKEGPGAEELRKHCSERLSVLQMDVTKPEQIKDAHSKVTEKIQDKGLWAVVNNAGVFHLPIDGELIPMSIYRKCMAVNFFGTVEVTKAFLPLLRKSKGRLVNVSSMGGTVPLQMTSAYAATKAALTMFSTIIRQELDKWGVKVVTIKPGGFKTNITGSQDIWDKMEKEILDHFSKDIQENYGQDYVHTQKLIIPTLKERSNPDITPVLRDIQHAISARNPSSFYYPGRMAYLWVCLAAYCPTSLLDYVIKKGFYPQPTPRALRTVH

Compound: N#Cc1ccccc1S(=O)(=O)Nc1cccc(-c2c(O)ccc3cc(-c4cccc(O)c4)ccc23)c1
- inhibition [1]: > 30%
- IC50 [2]: 14 nM
- IC50 [3]: 439 nM
- inhibition (Callithrix jacchus [4]): 43%
- inhibition (Callithrix jacchus [5]): 35%
- RBA [6]: < 0.1%
- RBA [7]: < 0.1%
- inhibition [8]: inactive
- IC50 [9]: 157 nM
- inhibition [10]: Active

Compound: O=S(=O)(CC(F)(F)F)Nc1cccc(-c2c(O)ccc3cc(-c4cccc(O)c4)ccc23)c1
- inhibition [1]: > 30%
- IC50 [2]: 32 nM
- IC50 [3]: 1210 nM
- inhibition (Callithrix jacchus [4]): 17%
- inhibition (Callithrix jacchus [5]): 32%
- RBA [6]: < 0.1%
- RBA [7]: < 0.1%
- inhibition [8]: inactive
- IC50 [9]: 246 nM
- inhibition [10]: Active

Compound: O=S(=O)(Nc1cccc(-c2c(O)ccc3cc(-c4cccc(O)c4)ccc23)c1)c1cccc(O)c1
- IC50 [2]: 14 nM
- IC50 [3]: 999 nM
- inhibition (Callithrix jacchus [4]): 20%
- inhibition (Callithrix jacchus [5]): < 10%
- RBA [6]: < 0.1%
- RBA [7]: < 0.1%
- inhibition [8]: inactive
- IC50 [9]: 701 nM
- inhibition [10]: Active

Compound: O=S(=O)(Nc1cccc(-c2c(O)ccc3cc(-c4cccc(O)c4)ccc23)c1)c1ccccc1
- inhibition [1]: > 30%
- IC50 [2]: 15 nM
- IC50 [3]: 403 nM
- inhibition (Callithrix jacchus [4]): 19%
- inhibition (Callithrix jacchus [5]): < 10%
- RBA [6]: < 0.1%
- RBA [7]: < 0.1%
- inhibition [8]: inactive
- IC50 [9]: 196 nM
- inhibition [10]: Active

Source: ChEMBL document CHEMBL2040729, “Lead optimization of 17β-HSD1 inhibitors of the (hydroxyphenyl)naphthol sulfonamide type for the treatment of endometriosis” (J Med Chem, 2012)
